Reference: ChEMBL document CHEMBL1821687, “Discovery, synthesis, and biological evaluation of novel SMN protein modulators” (J Med Chem, 2011)
Values belong to the compound of their own block, whether it stands above or below them. The source made the active and inactive calls. The rule behind the calls is not given here.

What was measured:
[1] = Half-life in human serum; assay type: ADME, cell-free
[2] = target: T1, Luciferin 4-monooxygenase (Luciola lateralis, UniProt Q01158); assay: Inhibition of fire fly luciferase; design: species or system Aquatica lateralis
T1 sequence (Q01158 whole entry): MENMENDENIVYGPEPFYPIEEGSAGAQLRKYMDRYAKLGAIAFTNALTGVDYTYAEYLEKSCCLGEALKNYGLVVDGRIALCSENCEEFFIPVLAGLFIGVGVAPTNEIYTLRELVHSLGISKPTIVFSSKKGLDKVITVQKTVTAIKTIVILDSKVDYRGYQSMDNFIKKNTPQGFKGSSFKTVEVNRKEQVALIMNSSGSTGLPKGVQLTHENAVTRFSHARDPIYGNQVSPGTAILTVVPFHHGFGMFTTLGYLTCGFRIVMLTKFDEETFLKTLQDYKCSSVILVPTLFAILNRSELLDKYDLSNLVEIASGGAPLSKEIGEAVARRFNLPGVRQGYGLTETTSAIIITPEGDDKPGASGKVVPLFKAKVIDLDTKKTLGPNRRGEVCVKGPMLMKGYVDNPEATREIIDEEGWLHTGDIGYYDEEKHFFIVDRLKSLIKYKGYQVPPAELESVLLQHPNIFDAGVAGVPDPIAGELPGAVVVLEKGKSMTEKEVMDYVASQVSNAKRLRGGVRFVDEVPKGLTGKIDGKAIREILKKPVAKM

[3] = target: Survival motor neuron protein (Homo sapiens) (UniProt Q16637); assay: Activation of SMN expressed in HEK293 cells assessed as rate of induction by SMN2-promotor driven luciferase reporter gene assay relative to basal level; assay type: cell-based; design: concentration or dose not given beside the values
Survival motor neuron protein (Homo sapiens), sequence (Q16637 whole entry): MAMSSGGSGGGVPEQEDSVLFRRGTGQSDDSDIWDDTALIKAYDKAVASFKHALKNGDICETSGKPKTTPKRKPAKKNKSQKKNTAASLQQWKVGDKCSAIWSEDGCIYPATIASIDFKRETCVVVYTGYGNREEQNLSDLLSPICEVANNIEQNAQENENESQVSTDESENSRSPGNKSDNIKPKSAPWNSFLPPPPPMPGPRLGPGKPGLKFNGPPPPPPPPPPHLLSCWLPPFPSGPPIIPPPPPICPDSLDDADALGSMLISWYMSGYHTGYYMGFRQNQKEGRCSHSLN
Summary of the method: (§1)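 HEK-293 cells stably carrying the SMN2 reporter construct, kept in DMEM with 10% FCS, glutamax, pyruvate, pen/strep and 200 µg/mL hygromycin, and assayed without hygromycin. 2,000 cells/well were plated and adhered overnight at 37 °C, 5% CO2. Compounds were added as a 7-point titration, 50 µM to 25 nM final, in 0.46% DMSO, for 30–36 h. OneGlo luminescence was normalized to 4.5 mM sodium butyrate (100%) and DMSO (0%).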

[4] = system: Liver; assay: Half-life in mouse liver microsome at 1 uM; assay type: ADME; settings: microsomes
[5] = target: Survival motor neuron protein (Homo sapiens) (UniProt Q16637); assay: Activation of SMN expressed in HEK293 cells assessed as concentration required to reach 50% of maximum luciferase signal by SMN2-promotor driven luciferase reporter gene assay; assay type: cell-based; summary of the method: as §1
[6] = system: Caco-2; assay: Apparent permeability from basolateral side to apical side of human Caco2 cells at 10 uM; assay type: ADME, cell-based; settings: caco-2, 10 µM
[7] = system: Caco-2; assay: Apparent permeability from apical side to basolateral side of human Caco2 cells at 10 uM; assay type: ADME, cell-based; settings: caco-2, 10 µM
[8] = target: Survival motor neuron protein (Homo sapiens) (UniProt Q16637); assay: Activation of SMN in human fibroblast cells obtained from type 1 SMA patients assessed as increase in SMN protein level by quantitative Western blot method; assay type: cell-based
Summary of the method: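 Type I SMA patient fibroblasts (3813 line) were seeded at 8,000 cells/cm2 24 h before dosing, with medium and compound renewed every 24 h for 72 h. Lysates (10 µg protein/lane) were immunoblotted for SMN (4f11 antibody) and α-tubulin. Band intensity was normalized to tubulin and expressed as fold over the DMSO control.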

[9] = target: Survival motor neuron protein (Homo sapiens) (UniProt Q16637); assay: Activation of SMN expressed in HEK293 cells by SMN2-promotor driven luciferase reporter gene assay; assay type: cell-based; summary of the method: as §1
[10] = system: Brain; assay: Drug level in Swiss albino mouse brain at 30 mg/kg, po after 1 hr; assay type: ADME, organism-based; design: dose 30 mg/kg, route oral; settings: in vivo
Summary of the method: (§2)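 Male Swiss Albino mice received a single 30 mg/kg oral gavage dose. Compound levels were measured in plasma and brain over time, and PK parameters were derived from the concentration–time data.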

[11] = system: Brain; assay: Cmax in brain of Swiss albino mouse at 30 mg/kg, po; assay type: ADME, organism-based; design: dose 30 mg/kg, route oral; settings: in vivo; summary of the method: as §2
[12] = Plasma concentration in Swiss albino mouse at 30 mg/kg, po after 0.5 hrs; assay type: ADME, organism-based; design: dose 30 mg/kg, route oral; summary of the method: as §2
[13] = system: Brain; assay: Drug level in Swiss albino mouse brain at 30 mg/kg, po after 0.083 hr; assay type: ADME, organism-based; design: dose 30 mg/kg, route oral; settings: in vivo
[14] = system: Plasma; assay: Cmax in plasma of Swiss albino mouse at 30 mg/kg, po; assay type: ADME, organism-based; design: dose 30 mg/kg, route oral; settings: in vivo; summary of the method: as §2
[15] = Plasma concentration in Swiss albino mouse at 30 mg/kg, po after 1 hr; assay type: ADME, organism-based; design: dose 30 mg/kg, route oral; summary of the method: as §2
[16] = system: Plasma; assay: AUC (infinity) in plasma of Swiss albino mouse at 30 mg/kg, po; assay type: ADME, organism-based; design: dose 30 mg/kg, route oral, time infinity; settings: in vivo; summary of the method: as §2
[17] = system: Brain; assay: Drug level in Swiss albino mouse brain at 30 mg/kg, po after 12 hrs; assay type: ADME, organism-based; design: dose 30 mg/kg, route oral; settings: in vivo; summary of the method: as §2
[18] = system: Brain; assay: Half-life in brain of Swiss albino mouse at 30 mg/kg, po; assay type: ADME, organism-based; design: dose 30 mg/kg, route oral; settings: in vivo; summary of the method: as §2
[19] = system: Brain; assay: AUC (infinity) in brain of Swiss albino mouse at 30 mg/kg, po; assay type: ADME, organism-based; design: time infinity, dose 30 mg/kg, route oral; settings: in vivo; summary of the method: as §2
[20] = Plasma concentration in Swiss albino mouse at 30 mg/kg, po after 0.25 hrs; assay type: ADME, organism-based; design: dose 30 mg/kg, route oral; summary of the method: as §2
[21] = Plasma concentration in Swiss albino mouse at 30 mg/kg, po after 24 hrs; assay type: ADME, organism-based; design: dose 30 mg/kg, route oral; summary of the method: as §2
[22] = Plasma concentration in Swiss albino mouse at 30 mg/kg, po after 4 hrs; assay type: ADME, organism-based; design: dose 30 mg/kg, route oral; summary of the method: as §2
[23] = Plasma concentration in Swiss albino mouse at 30 mg/kg, po after 12 hrs; assay type: ADME, organism-based; design: dose 30 mg/kg, route oral; summary of the method: as §2
[24] = Plasma concentration in Swiss albino mouse at 30 mg/kg, po after 0.083 hrs; assay type: ADME, organism-based; design: dose 30 mg/kg, route oral
[25] = system: Brain; assay: Drug level in Swiss albino mouse brain at 30 mg/kg, po after 0.5 hr; assay type: ADME, organism-based; design: dose 30 mg/kg, route oral; settings: in vivo; summary of the method: as §2
[26] = system: Brain; assay: Drug level in Swiss albino mouse brain at 30 mg/kg, po after 2 hrs; assay type: ADME, organism-based; design: dose 30 mg/kg, route oral; settings: in vivo; summary of the method: as §2
[27] = system: Brain; assay: Drug level in Swiss albino mouse brain at 30 mg/kg, po after 24 hrs; assay type: ADME, organism-based; design: dose 30 mg/kg, route oral; settings: in vivo; summary of the method: as §2
[28] = Ratio of AUC in brain to AUC in plasma in Swiss albino mouse at 30 mg/kg, po; assay type: ADME, organism-based; design: dose 30 mg/kg, route oral; settings: brain and plasma
Summary of the method: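 Single oral gavage dose of 30 mg/kg given to male Swiss Albino mice; compound concentrations measured in both plasma and brain, from which brain and plasma exposure parameters were derived; animals observed for behavioural disturbance throughout the study.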

[29] = system: Plasma; assay: Half-life in plasma of Swiss albino mouse at 30 mg/kg, po; assay type: ADME, organism-based; design: dose 30 mg/kg, route oral; settings: in vivo; summary of the method: as §2
[30] = system: Brain; assay: Drug level in Swiss albino mouse brain at 30 mg/kg, po after 4 hrs; assay type: ADME, organism-based; design: dose 30 mg/kg, route oral; settings: in vivo; summary of the method: as §2
[31] = system: Brain; assay: Drug level in Swiss albino mouse brain at 30 mg/kg, po after 8 hrs; assay type: ADME, organism-based; design: dose 30 mg/kg, route oral; settings: in vivo; summary of the method: as §2
[32] = system: Brain; assay: AUClast in brain of Swiss albino mouse at 30 mg/kg, po; assay type: ADME, organism-based; design: time 0 - last, dose 30 mg/kg, route oral; settings: in vivo; summary of the method: as §2
[33] = system: Brain; assay: Drug level in Swiss albino mouse brain at 30 mg/kg, po after 0.25 hr; assay type: ADME, organism-based; design: dose 30 mg/kg, route oral; settings: in vivo; summary of the method: as §2
[34] = Plasma concentration in Swiss albino mouse at 30 mg/kg, po after 2 hrs; assay type: ADME, organism-based; design: dose 30 mg/kg, route oral; summary of the method: as §2
[35] = system: Plasma; assay: AUClast in plasma of Swiss albino mouse at 30 mg/kg, po; assay type: ADME, organism-based; design: time 0 - last, dose 30 mg/kg, route oral; settings: in vivo; summary of the method: as §2
[36] = Plasma concentration in Swiss albino mouse at 30 mg/kg, po after 8 hrs; assay type: ADME, organism-based; design: dose 30 mg/kg, route oral; summary of the method: as §2

Compound: CCCC(=O)[O-].[Na+] [SODIUM BUTYRATE]
half-life [1]: 6 min

Compound: COc1nc(-c2ccccc2)nnc1-c1ccccc1
Activity [8]: Dose-dependent effect
Activity [9]: Active

Compound: O=C([O-])CCCc1ccccc1.[Na+] [SODIUM PHENYLBUTYRATE]
half-life [1]: 90 min

Compound: NC(=O)C1CCN(c2nc(-c3ccc(Br)cc3)cs2)CC1
IC50 [2]: Not Active
Papp [6]: 12.1 ×10⁻⁶ cm/s
Activity [3]: 268%
Activity [8]: Dose-dependent effect
t1/2 [4]: 12 min
Papp [7]: 30.7 ×10⁻⁶ cm/s
Activity [5]: 1.22 µM
Activity [9]: Active

Compound: CC(C)Oc1cccc(-c2cnc(N3CCC(C(N)=O)CC3)s2)c1
IC50 ([2]; read-out: IC50): 0.8 µM
Papp [6]: 0.3 ×10⁻⁶ cm/s
Drug uptake [10]: 0.6 µmol/kg
Cmax [11]: 1.28 µmol/kg
concentration at 0.5 h [12]: 1200 nM
Drug uptake [13]: 1.28 µmol/kg
Cmax [14]: 3720 nM
concentration at 1 h [15]: 1270 nM
Activity [3]: 709%
AUC [16]: 1429 ng·h/mL
Drug uptake [17]: 0 µmol/kg
t1/2 [18]: 326 min
AUC [19]: 607 ng·h/mL
concentration at 0.25 h [20]: 1200 nM
concentration at 24 h [21]: 60 nM
concentration at 4 h [22]: 2.8 nM
concentration at 12 h [23]: 19 nM
concentration at 0.083 h [24]: 3720 nM
Drug uptake [25]: 0.4 µmol/kg
Drug uptake [26]: 0.23 µmol/kg
Drug uptake [27]: 0.023 µmol/kg
Kp [28]: 0.29
t1/2 [29]: 347 min
Drug uptake [30]: 0.083 µmol/kg
t1/2 [4]: 30 min
Drug uptake [31]: 0 µmol/kg
AUClast [32]: 546 ng·h/mL
Drug uptake [33]: 0.31 µmol/kg
Papp [7]: 6.1 ×10⁻⁶ cm/s
concentration at 2 h [34]: 600 nM
Activity [5]: 0.077 µM
AUClast [35]: 1857 ng·h/mL
concentration at 8 h [36]: 25 nM

Compound: CSc1ccc(-c2cnc(N3CCC(C(N)=O)CC3)s2)cc1
IC50 ([2]; read-out: IC50): 40 µM
Papp [6]: 0.2 ×10⁻⁶ cm/s
Activity [3]: 576%
t1/2 [4]: 2 min
Papp [7]: 1.6 ×10⁻⁶ cm/s
Activity [5]: 0.031 µM

Compound: CCOc1ccc(-c2csc(N3CCC(C(N)=O)CC3)n2)cc1
Activity [3]: 212%
Activity [5]: 3.87 µM

Now from value to compound, other results behind:

IC50 ([2]; read-out: IC50): 6.4 µM
t1/2 [4]: 7 min
Compound: Cc1ccc(-c2cnc(N3CCC(C(N)=O)CC3)s2)cc1
Activity [3]: 609%
Activity [5]: 0.077 µM

IC50 ([2]; read-out: IC50): 1.6 µM
Papp [6]: 12 ×10⁻⁶ cm/s
Papp [7]: 32.6 ×10⁻⁶ cm/s
Compound: O=C(O)C1CCN(c2nc(-c3ccc(Br)cc3)cs2)CC1
Activity [3]: 554%
Activity [5]: 4.87 µM

IC50 ([2]; read-out: IC50): 4 µM
t1/2 [4]: < 15 min
Compound: O=C(Nc1ccccc1)C1CCN(c2ncc(-c3ccc4c(c3)OCCCO4)s2)CC1
Activity [3]: 353%
Activity [5]: 0.049 µM
